Measured values taken from ChEMBL document CHEMBL4196022, “Alkynyl-containing phenylthiazoles: Systemically active antibacterial agents effective against methicillin-resistant Staphylococcus aureus (MRSA)” (Eur J Med Chem, 2018).
≈ marks a conversion by molar mass, not a printed value.

Key:
[1] = test system: Staphylococcus aureus; test: Potency index, ratio of vancomycin MIC to compound MIC for antibacterial activity against vancomycin-resistant Staphylococcus aureus VRS11a; type: functional
[2] = test system: Staphylococcus aureus; test: Antibacterial activity against vancomycin-resistant Staphylococcus aureus VRS10 after 20 hrs by broth microdilution assay; type: functional; conditions: VRS10, 20 h
In short: (§1)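 Broth microdilution per CLSI in cation-adjusted Mueller Hinton broth. Compounds serially diluted, in triplicate. Incubation at 37 °C for at least 20 hours. MIC taken as the lowest concentration with no visible bacterial growth.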

[3] = test system: Staphylococcus aureus; test: Potency index, ratio of vancomycin MIC to compound MIC for antibacterial activity against vancomycin-resistant Staphylococcus aureus VRS10; type: functional
[4] = test system: Staphylococcus aureus; test: Ratio of MBC to MIC for vancomycin-resistant Staphylococcus aureus VRS10; type: functional
In short: (§2)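 MBC/MIC ratio. […] MBC by plating no-growth wells onto tryptic soy agar at 37 °C for at least 18 h; taken as the concentration giving 99.9% growth inhibition.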

[5] = test system: Staphylococcus aureus; test: Ratio of MBC to MIC for methicillin-resistant Staphylococcus aureus NRS119; type: functional; in short: as §2
[6] = test system: Staphylococcus aureus; test: Bactericidal activity against methicillin-resistant Staphylococcus aureus USA300 up to 18 hrs by broth microdilution assay; type: functional; conditions: USA300, 18 h, read-out: MBC99.9
[7] = test system: Staphylococcus aureus; test: Bactericidal activity against methicillin-resistant Staphylococcus aureus NRS107 up to 18 hrs by broth microdilution assay; type: functional; conditions: NRS107, 18 h, read-out: MBC99.9
[8] = test system: Staphylococcus aureus; test: Ratio of MBC to MIC for vancomycin-resistant Staphylococcus aureus VRS11a; type: functional; in short: as §2
[9] = test system: Staphylococcus aureus; test: Antibacterial activity against vancomycin-resistant Staphylococcus aureus VRS11a after 20 hrs by broth microdilution assay; type: functional; in short: as §1
[10] = test system: Staphylococcus aureus; test: Antibacterial activity against methicillin-resistant Staphylococcus aureus NRS119 after 20 hrs by broth microdilution assay; type: functional; conditions: NRS119, 20 h; in short: as §1
[11] = test system: Staphylococcus aureus; test: Antibacterial activity against methicillin-resistant Staphylococcus aureus NRS107 after 20 hrs by broth microdilution assay; type: functional; conditions: NRS107, 20 h; in short: as §1
[12] = test system: Staphylococcus aureus; test: Bactericidal activity against methicillin-resistant Staphylococcus aureus NRS119 up to 18 hrs by broth microdilution assay; type: functional; conditions: NRS119, 18 h, read-out: MBC99.9
[13] = test system: Staphylococcus aureus; test: Antibacterial activity against vancomycin-resistant Staphylococcus aureus VRS12 after 20 hrs by broth microdilution assay; type: functional; conditions: VRS12, 20 h; in short: as §1
[14] = test system: Staphylococcus aureus; test: Bactericidal activity against methicillin resistant vancomycin-resistant Staphylococcus aureus VRS12 up to 18 hrs by broth microdilution assay; type: functional; conditions: VRS12, 18 h, read-out: MBC99.9
In short: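 MBC set up from the MIC plates. Aliquots from wells with no growth spotted onto tryptic soy agar and incubated at 37 °C for at least 18 hours. MBC taken as the lowest concentration giving 99.9% inhibition of bacterial growth.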

[15] = test system: Staphylococcus aureus; test: Bactericidal activity against methicillin resistant vancomycin-resistant Staphylococcus aureus VRS11a up to 18 hrs by broth microdilution assay; type: functional; conditions: read-out: MBC99.9
[16] = test system: Staphylococcus aureus; test: Ratio of MBC to MIC for methicillin-resistant Staphylococcus aureus USA300; type: functional; in short: as §2
[17] = test system: Staphylococcus aureus; test: Antibacterial activity against methicillin-resistant Staphylococcus aureus NRS123 (USA400) after 20 hrs by broth microdilution assay; type: functional; in short: as §1
[18] = test system: Staphylococcus aureus; test: Ratio of MBC to MIC for methicillin-resistant Staphylococcus aureus NRS107; type: functional; in short: as §2
[19] = test system: Staphylococcus aureus; test: Bactericidal activity against methicillin resistant vancomycin-resistant Staphylococcus aureus VRS10 up to 18 hrs by broth microdilution assay; type: functional; conditions: VRS10, 18 h, read-out: MBC99.9
[20] = test system: Staphylococcus aureus; test: Ratio of MBC to MIC for vancomycin-resistant Staphylococcus aureus VRS12; type: functional; in short: as §2
[21] = test system: Staphylococcus aureus; test: Bactericidal activity against methicillin resistant Staphylococcus aureus NRS123 (USA400) up to 18 hrs by broth microdilution assay; type: functional; conditions: read-out: MBC99.9
[22] = test system: Staphylococcus aureus; test: Ratio of MBC to MIC for methicillin-resistant Staphylococcus aureus NRS123 (USA400); type: functional; in short: as §2
[23] = test system: Staphylococcus aureus; test: Potency index, ratio of vancomycin MIC to compound MIC for antibacterial activity against vancomycin-resistant Staphylococcus aureus VRS12; type: functional
[24] = test system: Staphylococcus aureus; test: Antibacterial activity against methicillin-resistant Staphylococcus aureus USA300 after 20 hrs by broth microdilution assay; type: functional; conditions: USA300, 20 h; in short: as §1
[25] = test system: HRT-18 cell line; test: Cytotoxicity against human HRT18 cells assessed as reduction in cell viability up to 32 ug/ml after 2 hrs by MTS assay; type: cell-based; conditions: hrt-18, 2 h
[26] = test system: Staphylococcus aureus; test: Inhibition of UPPS/UPPP in vancomycin-resistant Staphylococcus aureus VRS10 assessed as potentiation of vancomycin-induced antibacterial activity by measuring fold reduction in vancomycin MIC at 0.5 times MIC preincubated for 30 mins followed by vancomycin addition measured after 20 to 22 hrs by broth microdilution assay relative to control
In short: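 VRS10 suspension pre-exposed to compound at ½ × MIC for 30 min at room temperature. […] Incubation at 37 °C for 20–22 h before the MIC was read; untreated bacteria served as control.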

[27] = Selectivity index, ratio of toxic concentration for human HRT18 cells to MIC for methicillin-resistant Staphylococcus aureus; type: toxicity; conditions: read-out: Selectivity Index
[28] = test system: Mus musculus; test: Toxicity in wounded skin area of Balb/c mouse infected with methicillin-resistant Staphylococcus aureus USA300 at 2% administered topically twice daily for 5 consecutive days measured 12 hrs post last dose; type: organism-based; conditions: in vivo, topical_or_ocular
In short: (§3)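 Female Balb/c mice, 8 weeks old, n=5 per group. Intradermal injection of 40 μL of 1.32×10^9 CFU/mL USA300; a wound formed by ~66 h. Treated topically with a 2% suspension in petroleum jelly twice daily for 5 days; the vehicle group served as control. Wounds excised 12 h after the last dose, homogenized in PBS and plated on mannitol salt agar; sites also observed for redness and swelling.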

[29] = test system: Mus musculus; test: Induction of inflammation in Balb/c mouse infected with methicillin-resistant Staphylococcus aureus USA300 assessed as swelling around wounded skin area at 2% administered topically twice daily for 5 consecutive days measured 12 hrs post last dose; type: organism-based; conditions: in vivo, topical_or_ocular; in short: as §3
[30] = test system: Staphylococcus aureus; test: Antibacterial activity against methicillin-resistant Staphylococcus aureus USA300 in Balb/c mouse skin infection model assessed as reduction in bacterial burden in wounded skin area at 2% administered topically twice daily for 5 consecutive days measured 12 hrs post last dose relative to control; type: functional; design: scale not given: the % may be the effect or the level left; in short: as §3
[31] = test system: Mus musculus; test: Induction of inflammation in Balb/c mouse infected with methicillin-resistant Staphylococcus aureus USA300 assessed as redness around wounded skin area at 2% administered topically twice daily for 5 consecutive days measured 12 hrs post last dose relative to control; type: organism-based; conditions: in vivo, topical_or_ocular; in short: as §3

C/C(=N\NC(=N)N)c1sc(-c2ccc(C#CCC3CCCC3)cc2)nc1C
Ratio [1]: >100 | MIC [2]: 2 µg/mL (≈ 5.27 µM) | Ratio [3]: >100 | Ratio [4]: <=3 | Ratio [5]: <=3 | MBC [6]: 4 µg/mL (≈ 10.5 µM) | MBC [7]: 4 µg/mL (≈ 10.5 µM) | Ratio [8]: <=3 | MIC [9]: 4 µg/mL (≈ 10.5 µM) | MIC [10]: 4 µg/mL (≈ 10.5 µM) | MIC [11]: 2 µg/mL (≈ 5.27 µM) | MBC [12]: 4 µg/mL (≈ 10.5 µM) | MIC [13]: 2 µg/mL (≈ 5.27 µM) | MBC [14]: 2 µg/mL (≈ 5.27 µM) | MBC [15]: 4 µg/mL (≈ 10.5 µM) | Ratio [16]: <=3 | MIC [17]: 2 µg/mL (≈ 5.27 µM) | Ratio [18]: <=3 | MBC [19]: 4 µg/mL (≈ 10.5 µM) | Ratio [20]: <=3 | MBC [21]: 2 µg/mL (≈ 5.27 µM) | Ratio [22]: <=3 | Ratio [23]: >100 | MIC [24]: 4 µg/mL (≈ 10.5 µM)

C/C(=N\NC1=NCCN1)c1sc(-c2ccc(C#CC(C)(C)N)cc2)nc1C
MBC [6]: > 64 µg/mL | Ratio [16]: <=3 | MIC [24]: > 64 µg/mL

C/C(=N\NC(=N)N)c1sc(-c2ccc(C#CC(C)(C)N)cc2)nc1C
MBC [6]: 64 µg/mL (≈ 181 µM) | Ratio [16]: <=3 | MIC [24]: 64 µg/mL (≈ 181 µM)

CCCC#Cc1ccc(-c2nc(C)c(/C(C)=N/NC3=NCCN3)s2)cc1
MBC [6]: > 64 µg/mL | Ratio [16]: <=3 | MIC [24]: > 64 µg/mL

C/C(=N\NC(=N)N)c1sc(-c2ccc(C#Cc3ccccc3)cc2)nc1C
Ratio [1]: >100 | Activity [25]: Non-Toxic | MIC [2]: 1 µg/mL (≈ 2.68 µM) | Ratio [3]: >100 | Ratio [4]: <=3 | fold change (FC) [26]: 512 | Ratio [5]: <=3 | MBC [6]: 1 µg/mL (≈ 2.68 µM) | MBC [7]: 2 µg/mL (≈ 5.35 µM) | Ratio [8]: <=3 | MIC [9]: 1 µg/mL (≈ 2.68 µM) | MIC [10]: 1 µg/mL (≈ 2.68 µM) | MIC [11]: 2 µg/mL (≈ 5.35 µM) | MBC [12]: 2 µg/mL (≈ 5.35 µM) | MIC [13]: 2 µg/mL (≈ 5.35 µM) | selectivity ratio [27]: 7 to 31 | MBC [14]: 2 µg/mL (≈ 5.35 µM) | MBC [15]: 2 µg/mL (≈ 5.35 µM) | Ratio [16]: <=3 | MIC [17]: 1 µg/mL (≈ 2.68 µM) | Ratio [18]: <=3 | MBC [19]: 2 µg/mL (≈ 5.35 µM) | Ratio [20]: <=3 | MBC [21]: 4 µg/mL (≈ 10.7 µM) | Ratio ([22]; read-out: Ratio): 4 | Ratio [23]: 8 | MIC [24]: 1 µg/mL (≈ 2.68 µM)

C/C(=N\NC1=NCCN1)c1sc(-c2ccc(C#CCC3CCCC3)cc2)nc1C
MBC [6]: 32 µg/mL (≈ 78.9 µM) | Ratio [16]: <=3 | MIC [24]: 8 µg/mL (≈ 19.7 µM)

C/C(=N\NC1=NCCN1)c1sc(-c2ccc(C#Cc3ccccc3)cc2)nc1C
MBC [6]: 16 µg/mL (≈ 40 µM) | Ratio [16]: <=3 | MIC [24]: 8 µg/mL (≈ 20 µM)

CC(=O)O[C@H]1C[C@@]2(C)[C@@H](C[C@@H](O)[C@H]3[C@@]4(C)CC[C@@H](O)[C@@H](C)[C@@H]4CC[C@@]32C)/C1=C(\CCC=C(C)C)C(=O)O [FUSIDIC ACID]
Activity [28]: Non-Toxic | Activity [29]: Non-Toxic | Activity [30]: 78% | Activity [31]: Non-Toxic
